TAAR1 ag: human TAAR1 agonists, primary screen, Fluo-8 calcium fluorescence, CHO RD-HGA16 cells. actives 0.99% (n = 360,000). activation, % at 3 µM. vehicle wells 0%, saturating PEA agonist 100%. Trace amine-associated receptor 1 (Homo sapiens), Q96RJ0;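 active = activation above the mean activation of all test compounds in the run plus 3 SD, cut at about 38% in these data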
Target sequence (Q96RJ0 whole entry, looked up): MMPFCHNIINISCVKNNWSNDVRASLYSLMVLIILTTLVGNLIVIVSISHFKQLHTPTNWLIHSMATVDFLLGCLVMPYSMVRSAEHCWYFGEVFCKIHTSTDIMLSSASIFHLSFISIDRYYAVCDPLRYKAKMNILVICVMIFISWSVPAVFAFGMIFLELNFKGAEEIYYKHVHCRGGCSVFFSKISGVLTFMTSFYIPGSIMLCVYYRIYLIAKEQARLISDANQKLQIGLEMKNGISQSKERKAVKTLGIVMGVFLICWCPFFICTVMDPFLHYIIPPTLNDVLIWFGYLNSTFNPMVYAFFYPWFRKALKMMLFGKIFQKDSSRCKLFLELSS
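System: CHO-derived RD-HGA16 cells with stable Gα16 and human TAAR1 / Times: 17-24 h plating, Fluo-8 75 min 37 °C, 30 min RT / Technique: calcium-sensitive Fluo-8 signal, excitation 470-495, emission 515-575 nm / Measure: % activation relative to PEA EC100 response / Benchmarks: DMSO and PEA EC100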
OX1R antag-1: antagonists of human orexin 1 receptor (OX1R); inhibition, % at 6.6 µM; OX1R-expressing cells, FRET antagonist read-out; actives 1.8% (n = 330,000); in the data active = inhibition mostly above about 38%, no sharp cut-off; inactive = mostly below about 40%;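 note: 0% = agonist challenge alone and 100% = reference antagonist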
Target sequence (O43613 whole entry, looked up): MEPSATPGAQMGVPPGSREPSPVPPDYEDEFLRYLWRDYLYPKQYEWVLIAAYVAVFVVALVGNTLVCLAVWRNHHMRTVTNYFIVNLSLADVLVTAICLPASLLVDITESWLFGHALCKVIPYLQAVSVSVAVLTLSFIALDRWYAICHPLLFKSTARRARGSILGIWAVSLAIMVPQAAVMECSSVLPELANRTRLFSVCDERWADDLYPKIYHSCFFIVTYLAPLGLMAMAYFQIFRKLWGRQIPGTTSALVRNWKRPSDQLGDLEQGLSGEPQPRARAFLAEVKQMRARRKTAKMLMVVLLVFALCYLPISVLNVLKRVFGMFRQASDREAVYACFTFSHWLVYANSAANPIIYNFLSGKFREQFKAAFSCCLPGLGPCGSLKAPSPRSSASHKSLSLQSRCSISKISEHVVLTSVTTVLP
GalR3 antag: GalR3 antagonists in HEK293 cells, primary screen, cell-based, fluorescence readout; HEK293 GalR3-CNG cAMP membrane potential fluorescence; galR3 body fused to GalR1 C-terminus; inhibition, % at 3 µM; actives 0.44% (n = 360,000); AID 651719, 2012;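 active = inhibition above the screen-wide average plus 3 SD, cut at about 13% in these data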;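 note: forskolin and galanin both at EC90 stimulate the cells; cAMP rise reported by CNG channel membrane potential dye signal; 0% = forskolin plus galanin with DMSO and 100% = forskolin alone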
OX1R antag-2: OX1R (HCRTR1) antagonists, primary screen, fluorescence, CHO/OX1R cells, Fluo-8 calcium, orexin A; Orexin/Hypocretin receptor type 1 (Homo sapiens), O43613; Fluo-8 calcium fluorescence; inhibition, % at 5 µM; actives 0.43% (n = 330,000); AID 434989, 2010;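 active = inhibition above its plate's threshold, mean inhibition of all tested compounds on the plate plus 3 SD, cut at about 37% in these data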;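 note: 0% = orexin A challenge wells and 100% = SB-334867-A antagonist wells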
TAAR1 antag: human TAAR1 antagonists, primary screen, Fluo-8 calcium fluorescence, CHO RD-HGA16 cells | Trace amine-associated receptor 1 (Homo sapiens), Q96RJ0 | antagonist | inhibition, % at 3 µM | actives 1.5% (n = 360,000) | AID 624466, 2012;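 active = inhibition above a per-plate cutoff, the mean inhibition of test compounds on that plate plus 3 SD, cut at about 49% in these data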;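 note: 0% = DMSO plus EC80 beta-PEA response and 100% = DMSO alone without agonist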
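System: CHO RD-HGA16 cells bearing hTAAR1. Reagent: EC80 β-phenethylamine stimulus. Schedule: seeding 17-24 h prior, 75-min 37 °C, 30-min RT dye loading. Signal: Fluo-8 intracellular calcium dye fluorescence, real-time kinetic reads. Read-out: % inhibition from peak post-agonist over basal fluorescence ratio. Benchmarks: vehicle wells and EC80 agonist wells. Replicates: n of 1.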
CHO parental Ca: ATP-evoked calcium signal inhibitors, parental CHO, primary screen, counter-screen for OX1R antagonist project, cell-based, fluorescence, Fluo-8 calcium dye. parental CHO-K1, ATP-induced calcium, Fluo-8 fluorescence. inhibition, % at 5.6 µM. actives 0.63% (n = 330,000);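 active = inhibition above that plate's mean sample inhibition plus 3 SD, cut at about 26% in these data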;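 note: 0% = ATP-challenged DMSO wells and 100% = DMSO wells without ATP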
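Assay system: parental CHO cells; Read-out basis: percent inhibition of ATP-evoked calcium rise, normalized to controls; Benchmarks: ATP and no-ATP DMSO wells; Compound dosing: single nominal dose of 5.6 µM per compound; Signal: Fluo-8 calcium dye fluorescence; Also added: ATP as calcium-mobilizing challenge; Repeats: singlicate.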
TAAR1 ag conf: human TAAR1 agonists, retest of hits, confirmation, Fluo-8 calcium fluorescence, CHO RD-HGA16 cells | shares compounds with TAAR1 ag | scaled: DMSO 0%, maximal phenethylamine 100% | activation, % at 3 µM | actives 82% (n = 2,400);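 active = activation above a cutoff set at the run's mean compound activation plus 3 SD, cut at about 39% in these data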
Ga16 ag counter: nonselective calcium mobilization agonists, CHO-Ga16 cells, counter-screen for hTAAR1 agonist project, cell-based, fluorescence, CHO-Ga16 parental line | shares compounds with TAAR1 ag | Fluo-8 calcium fluorescence; normalized to maximal ATP response, DMSO zero | activation, % at 3 µM | actives 50% (n = 2,400) | AID 651787, 2012;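 active = activation above the run cutoff, the mean activation over all tested wells plus 3 SD, cut at about 12% in these data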;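 note: 0% = DMSO wells and 100% = maximal ATP response on the peak over basal ratio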
TAAR1 desens: TAAR1 desensitization by agonist hits, confirmation, counter-screen for TAAR1 agonist project, cell-based, fluorescence, tachyphylaxis; shares compounds with TAAR1 ag; CHO RD-HGA16 hTAAR1, Fluo-8 calcium, beta-PEA response inhibition; inhibition, % at 3 µM; actives 46% (n = 2,400);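 active = inhibition above the run cutoff, the mean inhibition of all test compounds plus 3 SD, cut at about 49% in these data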;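 note: beta-PEA stimulus applied at its EC80; loss of beta-PEA calcium signal after compound pretreatment read as receptor desensitization; 0% = DMSO with beta-PEA at EC80 and 100% = DMSO alone without agonist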
Ga16 nonsel ant: inhibition of ATP-evoked calcium response in CHO-Ga16 cells, counter-screen for TAAR1 agonist project, cell-based, fluorescence; actives 39% (n = 2,400); CHO-Ga16 ATP-induced calcium, Fluo-8 fluorescence; inhibition, % at 3 µM; shares compounds with TAAR1 ag;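 active = inhibition above the plate's mean compound inhibition plus 3 SD, computed per plate, cut at about 22% in these data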;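 note: 0% = EC80 ATP with DMSO and 100% = DMSO wells without ATP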
* hit, by the source's call; nt = no result given. A selection: hits, their analogues and other compounds. The true share with any hit is near 4.2%.

SMILES | TAAR1 ag | OX1R antag-1 | GalR3 antag | OX1R antag-2 | TAAR1 antag | CHO parental Ca | TAAR1 ag conf | Ga16 ag counter | TAAR1 desens | Ga16 nonsel ant
CCCn1c(=O)c(C(=O)NNC(=O)c2ccccc2[N+](=O)[O-])c(O)c2ccccc21 | 1 | 7 | 4 | -3 | -26 | -13 | nt | nt | nt | nt
CCOC(=O)c1ccc(Oc2cn[nH]c2-c2ccc(OCC(=O)NN)cc2O)cc1 | 86* | 5 | -5 | -4 | 35 | -6 | 47* | 17* | 27 | 21
O=C(NCC(=O)N(CCc1ccccc1)C(C(=O)NC1CCCC1)c1cccnc1)c1ccco1 (stereo not drawn) | nt | 7 | nt | -32 | nt | -9 | nt | nt | nt | nt
Fc1ccc(-c2ccc(/C=N\n3cnnc3)o2)cc1Cl | 1 | 28 | -2 | 3 | -20 | 1 | nt | nt | nt | nt
CSc1ccccc1NC(=O)CN1CCN(c2ccccn2)CC1 | 5 | -5 | -8 | -11 | 5 | -25 | nt | nt | nt | nt
O=C(CNC(=O)c1ccccc1Cl)N/N=C/C=C/c1ccccc1 | nt | 8 | -1 | -3 | nt | 5 | nt | 3 | nt | 9
O=c1c2ccccc2sn1-c1ccc(F)cc1 | 57* | 21 | -1 | 1 | 22 | 8 | 30 | 31* | 17 | 15
COC[C@H](NS(=O)(=O)c1ccc(Br)cc1F)[C@@H](O)c1ccccc1 | 2 | nt | -3 | nt | -8 | nt | nt | nt | nt | nt
O=C(CSC(=S)N1CCCC1)NCCc1ccccc1 | 97* | 11 | 2 | 2 | 88* | -5 | 88* | 3 | 98* | 6
O=c1[nH]ncc(N/N=C\c2ccc(O)cc2O)c1Cl | 73* | 15 | 4 | -19 | 30 | -8 | 80* | 1 | 67* | 9
Nc1ccn(-c2ncc(C(F)(F)F)cc2Cl)c(=O)n1 | -1 | 9 | -2 | -29 | -13 | -7 | nt | nt | nt | nt
Cc1noc(C)c1CSCC(=O)OCC(=O)N1CC(=O)Nc2ccccc21 | 14 | 19 | -5 | -21 | -11 | -3 | nt | nt | nt | nt
CC(C)(C)OC(=O)N1C(=O)[C@](OC(=O)c2ccccc2)(c2ccc(F)cc2)c2ccccc21 | -1 | nt | -12 | nt | -4 | nt | nt | nt | nt | nt
COc1ccc(NC(=O)C2CCCN(C(=O)Nc3ccc(OC)cc3)C2)cc1 (stereo not drawn) | 0 | 23 | -6 | -7 | -11 | -13 | nt | nt | nt | nt
O=C(CC1Nc2ccccc2NC1=O)NCCc1ccccc1 (stereo not drawn) | 91* | 29 | -2 | -12 | 57* | -11 | 98* | 2 | 74* | -8
CCCCCCn1c(=O)[nH]c2nc3cc(N)c(C)cc3nc2c1=O | 118* | nt | -2 | nt | 72* | nt | 105* | 85* | 48 | 49*
N#Cc1cccc(NC(=O)Nc2cccs2)c1 | 58* | 32 | -1 | 21 | 17 | 26 | 74* | 16* | 40 | 27*
Cc1ccc(-n2nc3c(=O)n(CC(=O)NCCc4ccccc4C)nc(C)c3c2C)cc1 | nt | 14 | -10 | -22 | nt | -14 | nt | 2 | nt | 7
Cn1ncc2c(Nc3cccc(Cl)c3)nc(Nc3cccc(Cl)c3)nc21 | -1 | 8 | -7 | -24 | 1 | -22 | nt | nt | nt | nt
Cc1ccc(NCc2nnc(SCC#N)o2)c(C)c1 | 3 | 8 | 11 | -2 | -14 | -2 | nt | nt | nt | nt
COc1ccccc1-n1c(SCC(N)=O)nnc1-c1ccc(S(=O)(=O)N2CCCCC2)cc1 | 52* | 10 | -6 | -14 | -4 | -8 | 27 | 9 | 20 | 24*
Oc1cc2c(cc1CN1CCc3ccccc3C1)OCO2 | 69* | 25 | 0 | -2 | -7 | -9 | 22 | 2 | 0 | 0
CCOC(=O)N1CCN(CC(O)COc2c(C)cccc2C)CC1 (stereo not drawn) | 1 | 4 | -1 | 15 | -16 | -4 | nt | nt | nt | nt
CCCC1(c2ccccc2)NC(=O)N(CC(=O)c2[nH]c(C)c(C(=O)OCC)c2C)C1=O (stereo not drawn) | 78* | -15 | -6 | 5 | 43 | -13 | 52* | 16* | 55* | 29*
CCc1c(-c2ccccc2Br)ncn1CCc1ccccc1OC | 44* | nt | -4 | nt | 53* | nt | 70* | 11 | 59* | 28*
SMILES | TAAR1 ag | OX1R antag-1 | GalR3 antag | OX1R antag-2 | TAAR1 antag | CHO parental Ca | TAAR1 ag conf | Ga16 ag counter | TAAR1 desens | Ga16 nonsel ant
C=CCn1c(SCC(=O)N(CC)c2c(N)n(Cc3ccccc3)c(=O)[nH]c2=O)nnc1-c1ccccc1OC | 877* | nt | -5 | nt | -1 | nt | 5 | 2 | -5 | 1
COC(=O)c1cc(-c2ccccc2)n(CCN)c1C | 46* | 19 | 6 | -26 | 29 | -13 | 51* | 0 | 26 | -1
BrC(=C\c1ccccc1)/C=N/Nc1ccc2nncn2n1 | 67* | 18 | -7 | 1 | 8 | -5 | 44* | 37* | 23 | 13
COc1cc2nc(/C=C/c3ccc(N(C)C)cc3)sc2cc1SC | 101* | 27 | -4 | 60* | 52* | 52* | 46* | 93* | 67* | 87*
CN(C(=O)c1cccc(NC(=O)Cc2ccc(NC(=O)C3CCCN(C(=O)CCc4ccccc4)C3)cc2)c1)C1CCCC1 (stereo not drawn) | 2 | nt | -6 | nt | -3 | nt | nt | nt | nt | nt
Cc1cc(N/N=C/c2ccccc2O)c2ccccc2n1 | nt | 12 | -2 | -25 | nt | -4 | nt | 3 | nt | 13
